From BindingDB's records for doi:10.1016/j.ejmech.2011.10.030 (Helwan University, 2011)

Molecular target: Beta-lactamase (Pseudomonas aeruginosa, UniProt Q79MP6)
Assay: Competitive inhibition of Pseudomonas aeruginosa metallo-beta-lactamase IMP-1 expressed in Escherichia coli BL21(DE3) using CENTA as substrate by spectrophotometric analysis
In short: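 IMP-1 lacking the first 21 signal-peptide residues, recombinantly expressed and purified, at 2 nM final. Buffer was 50 mM HEPES, 0.1 M NaCl, 100 µM ZnCl2, pH 7.0, with BSA at 20 µg/mL final. CENTA was varied from 5 to 70 µM final at three inhibitor concentrations. […] was read at 405 nm on a plate reader, and data were fitted by non-linear regression.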

Sequence of Beta-lactamase (Q79MP6 whole entry): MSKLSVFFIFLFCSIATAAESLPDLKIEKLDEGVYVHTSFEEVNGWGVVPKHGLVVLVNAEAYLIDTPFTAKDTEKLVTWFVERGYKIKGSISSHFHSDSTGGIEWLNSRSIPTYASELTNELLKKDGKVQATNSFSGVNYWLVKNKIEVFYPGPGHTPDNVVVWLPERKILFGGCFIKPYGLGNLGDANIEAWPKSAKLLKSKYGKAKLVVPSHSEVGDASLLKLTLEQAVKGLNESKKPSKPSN

Row | Ki | SMILES
1 | 18 µM | Cc1ccc(-n2c(-c3ccccc3)c(-c3ccccc3)c3c(N/N=C/c4ccccc4)ncnc32)cc1
2 | 15 µM | Cc1ccc(-n2c(-c3ccccc3)c(-c3ccccc3)c3c2ncn2c(=S)[nH]nc32)cc1
3 | 29 µM | COc1ccc(-n2c3c(c(-c4ccccc4)c2-c2ccccc2)C(=C(C#N)C#N)NC=N3)cc1

Further lines, the compound ahead of its results:

Row | SMILES | Ki
4 | Cc1ccc(-n2c(-c3ccccc3)c(-c3ccccc3)c3c(Cl)ncnc32)cc1 | 19 µM
5 | Cc1ccc(-n2cc(-c3ccccc3)c3c(Cl)ncnc32)cc1 | 33 µM
6 | COc1ccc(-n2c(-c3ccccc3)c(-c3ccccc3)c3c(Cl)ncnc32)cc1 | 12 µM
